Source: ChEMBL document CHEMBL4049407, “Positional Scanning Identifies the Molecular Determinants of a High Affinity Multi-Leucine Inhibitor for Furin and PACE4” (J Med Chem, 2017)
Peptide text beside a SMILES is read from it. * marks the point of attachment. FITC = O=C1OC2(c3ccc(O)cc3Oc3cc(O)ccc32)c2ccc(NC(=S)*)cc21; NH(4-amidinobenzyl) = N=C(N)c1ccc(CN*)cc1; βAla = NCCC(=O)O

Key:
[1] = Drug uptake in human DU145 cells assessed as geometric mean fluorescence intensity preincubated for 1 hr followed by trypsin washout for 5 mins by propidium iodine-staining based FACS analysis; assay type: ADME, cell-based; settings: du-145, 5 min
In short: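 DU145 cells given FITC-labelled peptide (10 µM) for 1 h in serum-free RPMI, harvested by trypsin:EDTA, then washed twice with 0.05% trypsin for 5 min at 37 °C to strip membrane-bound peptide. Propidium iodide (10 µg/mL, 2 min) excluded damaged cells. 10 000 events/sample were read by flow cytometry as geometric mean fluorescence.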

[2] = Drug uptake in human DU145 cells assessed as geometric mean fluorescence intensity after 1 hr by propidium iodine-staining based FACS analysis; assay type: ADME, cell-based; settings: du-145, 1 h
In short: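 DU145 cells exposed 1 h to FITC-labelled peptide (10 µM) in serum-free RPMI, detached with trypsin:EDTA and pelleted, with no trypsin wash. Dead cells excluded by 2 min propidium iodide (10 µg/mL). Flow cytometry read 10 000 events/sample, and uptake was given as geometric mean fluorescence.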

| Structure (SMILES) | Flu intensity [1] | Flu intensity [2] |
| --- | --- | --- |
| CC(C)C[C@H](NC(=O)CCNC(=S)Nc1ccc2c(c1)C(=O)OC21c2ccc(O)cc2Oc2cc(O)ccc21)C(=O)N[C@@H](CC(C)C)C(=O)N[C@@H](CC(C)C)C(=O)N[C@@H](CC(C)C)C(=O)N[C@@H](CCCNC(=N)N)C(=O)N[C@H](C(=O)N[C@@H](CCCCN)C(=O)NCc1ccc(C(=N)N)cc1)C(C)C ({FITC-βAla}-LLLLRVK-{NH(4-amidinobenzyl)}) | 47.45 | 46.61 |
| CC(C)C[C@H](NC(=O)CCNC(=S)Nc1ccc2c(c1)C(=O)OC21c2ccc(O)cc2Oc2cc(O)ccc21)C(=O)N[C@@H](CC(C)C)C(=O)N[C@@H](CC(C)C)C(=O)N[C@@H](CCCNC(=N)N)C(=O)N[C@@H](CCCNC(=N)N)C(=O)N[C@H](C(=O)N[C@@H](CCCCN)C(=O)NCc1ccc(C(=N)N)cc1)C(C)C ({FITC-βAla}-LLLRRVK-{NH(4-amidinobenzyl)}) | 2.73 | 12.6 |
